Data reported in ChEMBL document CHEMBL3994609, “Model-Based Discovery of Synthetic Agonists for the Zn2+-Sensing G-Protein-Coupled Receptor 39 (GPR39) Reveals Novel Biological Functions” (J Med Chem, 2017).
Active and inactive are the calls of the source. The rule behind the calls is not given here.

Experiments:
[1] = biological target: T1, G-protein coupled receptor 39 (Mus musculus, UniProt Q5U431); experiment: Agonist activity at mouse GPR39 expressed in HEK293 cells co-expressing Galphaq assessed as myo-[2-3H]inositol phosphate accumulation measured after 75 mins by scintillation proximity assay; type: functional, cell-based
T1 sequence (Q5U431 whole entry): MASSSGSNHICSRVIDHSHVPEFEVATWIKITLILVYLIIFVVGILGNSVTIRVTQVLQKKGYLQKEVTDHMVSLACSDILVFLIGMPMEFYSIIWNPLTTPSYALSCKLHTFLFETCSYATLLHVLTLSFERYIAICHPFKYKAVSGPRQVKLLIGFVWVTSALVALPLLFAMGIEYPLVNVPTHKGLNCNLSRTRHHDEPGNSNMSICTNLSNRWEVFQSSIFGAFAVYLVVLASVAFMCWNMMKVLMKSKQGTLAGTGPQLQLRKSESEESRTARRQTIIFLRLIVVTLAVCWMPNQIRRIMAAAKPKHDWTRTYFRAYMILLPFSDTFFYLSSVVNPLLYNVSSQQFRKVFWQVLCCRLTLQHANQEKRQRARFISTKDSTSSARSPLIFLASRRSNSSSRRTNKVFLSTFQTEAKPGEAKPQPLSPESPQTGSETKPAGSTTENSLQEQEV

[2] = biological target: T1, G-protein coupled receptor 39; experiment: Agonist activity at mouse GPR39 expressed in HEK293 cells co-expressing Galphaq assessed as myo-[2-3H]inositol phosphate accumulation in presence of 10 uM Zn2+ measured after 75 mins by scintillation proximity assay; type: functional, cell-based
Plasma = experiment: Drug uptake in mouse plasma at 30 to 60 mg/kg, po administered via gavage measured after 30 to 240 mins by LC-MS/MS analysis; type: ADME, organism-based; details: in vivo
How it was run: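 Mice dosed orally at 30 mg/kg and 60 mg/kg; plasma compound concentration followed from 30 to 240 min.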

[3] = biological target: Growth hormone secretagogue receptor type 1 (Homo sapiens) (UniProt Q92847); experiment: Agonist activity at human ghrelin receptor ([…]) assessed as myo-[2-3H]inositol phosphate accumulation in presence of 10 uM Zn2+ measured after 75 mins by scintillation proximity assay; type: functional
Growth hormone secretagogue receptor type 1 (Homo sapiens), sequence (Q92847 whole entry): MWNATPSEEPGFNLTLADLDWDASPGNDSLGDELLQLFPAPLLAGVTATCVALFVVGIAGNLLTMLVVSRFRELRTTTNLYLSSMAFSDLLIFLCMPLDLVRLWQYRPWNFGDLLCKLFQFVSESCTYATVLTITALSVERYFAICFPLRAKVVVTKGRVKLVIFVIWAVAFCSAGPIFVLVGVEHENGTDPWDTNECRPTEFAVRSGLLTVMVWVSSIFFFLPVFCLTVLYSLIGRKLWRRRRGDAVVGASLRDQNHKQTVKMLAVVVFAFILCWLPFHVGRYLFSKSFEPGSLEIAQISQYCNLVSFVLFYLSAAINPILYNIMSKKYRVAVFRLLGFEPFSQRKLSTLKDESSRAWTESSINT

[4] = biological target: Motilin receptor (Homo sapiens) (UniProt O43193); experiment: Agonist activity at human motilin receptor (412 residues) assessed as myo-[2-3H]inositol phosphate accumulation in presence of 10 uM Zn2+ measured after 75 mins by scintillation proximity assay; type: functional
Motilin receptor (Homo sapiens), sequence (O43193 whole entry): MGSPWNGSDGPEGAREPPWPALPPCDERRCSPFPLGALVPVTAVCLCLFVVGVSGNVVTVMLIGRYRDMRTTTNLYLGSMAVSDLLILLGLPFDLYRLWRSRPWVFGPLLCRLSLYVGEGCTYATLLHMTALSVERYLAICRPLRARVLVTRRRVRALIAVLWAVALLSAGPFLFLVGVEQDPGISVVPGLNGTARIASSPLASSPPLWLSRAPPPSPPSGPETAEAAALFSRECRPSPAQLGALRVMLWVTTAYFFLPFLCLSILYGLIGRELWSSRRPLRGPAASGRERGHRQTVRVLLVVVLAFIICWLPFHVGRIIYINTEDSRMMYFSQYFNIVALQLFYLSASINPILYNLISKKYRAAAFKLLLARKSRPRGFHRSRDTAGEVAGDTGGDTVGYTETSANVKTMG

[5] = biological target: T2, G-protein coupled receptor 39 (Mus musculus) (UniProt Q5U431); experiment: Agonist activity at GPR39 in primary gastric mucosal cells isolated from C57BL/6 mouse assessed as inhibition of isoproterenol-induced ghrelin secretion at 1 uM in presence of 10 uM of Zn2+ and somatostatin receptor antagonist BIM-23627 measured after 4 hrs by ELISA
T2 sequence (whole entry): T1 sequence (Q5U431 whole entry)
How it was run: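 Primary gastric mucosal cell cultures from mice, incubated the day after preparation with ligands at 1 μM with 10 μM Zn2+ (with or without a somatostatin receptor antagonist) in triplicate for 4 h. Acyl-ghrelin in supernatant measured by ELISA, expressed as percent of medium-alone cells; n=5–7; unpaired t-test with Welch's correction versus vehicle.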

[6] = biological target: T2, G-protein coupled receptor 39 (Mus musculus); experiment: Agonist activity at GPR39 in primary gastric mucosal cells isolated from C57BL/6 mouse assessed as myo-[2-3H]inositol phosphate accumulation in presence of 10 uM Zn2+ measured after 75 mins by scintillation proximity assay; type: functional
How it was run: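 Primary murine gastric mucosal cell cultures stimulated with ligand plus 10 μM Zn2+; inositol phosphate turnover read out as for the transfected-cell IP accumulation assay.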

[7] = biological target: T2, G-protein coupled receptor 39 (Mus musculus); experiment: Agonist activity at GPR39 in primary gastric mucosal cells isolated from C57BL/6 mouse assessed as inhibition of basal ghrelin secretion at 1 uM in presence of 10 uM of Zn2+ measured after 4 hrs by ELISA relative to basal level

In the case of `Cc1nn(-c2ncnc3nc[nH]c23)c2c1C(c1ccc(F)cc1Cl)CC(=O)N2` (stereo not drawn), the EC50 [1] is reported as 0.18 µM, the EC50 [2] is reported as 0.005 µM and the Drug uptake (Plasma) is reported as “Active”. The Activity [3] was “inactive”, the Activity [4] was “inactive” and the inhibition [5] was “inactive”. The Activity [6] was “Dose-dependent effect” and the inhibition [7] was 79%.
